From PubChem BioAssay come the findings set out here.

Calls of active or inactive are those of the source.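 How the source made its calls, unless noted: active means inhibition of the reporter signal at or above 50%; inactive means inhibition below 50%.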

A short description of test [1]: inhibitors of TNFa-induced NFkB p65 translocation, primary screen, imaging, HUVEC, MLSMR starter and 10KST1 sets (AID 438;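 active means inhibition above 20% together with a positive visual image hit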;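 further: compound added about 3h40 before a 20 min TNFalpha stimulation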;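 on inhibition: signal is the nuclear over cytoplasmic p65 intensity ratio per well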). Conditions: HUVEC TNFa-induced p65 nuclear translocation; cell count: measured here: nuclei count (cytotoxicity indicator), at 2.08 µM; inhibition: at 2 µM, stronger effect = higher value, 0% TNFa-plus-vehicle, 100% no-TNFa wells.
A short description of test [2]: reduction of polyQ htt aggregates in cells – imaging, exon1htt(103Q)mCFP cells, high-content imaging, primary screen (AID 483;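 active means visual image review flags a hit and inhibition of aggregation exceeds 20%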;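 further: compound exposure lasted 3 days before fixation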;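 on nuclei count: percent of the per-plate median nuclei count of sample wells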). As to conditions: exon1htt(103Q)mCFP cell line, aggregate imaging, at 2 µM; inhibition of aggregation: stronger effect = higher value; nuclei count: measured here: cell count, toxicity.
Test [3] in a line: endothelial E-selectin expression blockers – imaging, HUVEC, immunofluorescence, MLSMR starter and 10KST1 sets, primary screen (AID 487;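 active means visually confirmed hit in the image check and inhibition above 20%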;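 on inhibition: signal is fraction of cell area covered by stained E-selectin grains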;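 on nuclei count: 100% = median nuclei count of all wells on the same plate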). Conditions: HUVEC TNFalpha-induced E-selectin immunofluorescence imaging, at 2 µM; inhibition: stronger effect = higher value; nuclei count: measured here: cell number, toxicity.
For test [4], the target named is Voltage-gated potassium channel subunit beta-2 (Rattus norvegicus) (UniProt P62483). Briefly: inhibitors of rat Kvbeta2 reductase activity – biochemical, NADPH fluorescence, primary screen (AID 622;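 active means fluorescence slope higher than the sample average by over 3 SD, cut at about -0.22 in these data, passing the limit was not always enough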;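 further: slope of raw intensity against log time taken from 70 to 1610 s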). As to conditions: recombinant KvBeta, 4-cyanobenzaldehyde reduction, at 10 µM, stronger effect = higher value.
Chain of Voltage-gated potassium channel subunit beta-2 (Rattus norvegicus) (P62483 whole entry, looked up): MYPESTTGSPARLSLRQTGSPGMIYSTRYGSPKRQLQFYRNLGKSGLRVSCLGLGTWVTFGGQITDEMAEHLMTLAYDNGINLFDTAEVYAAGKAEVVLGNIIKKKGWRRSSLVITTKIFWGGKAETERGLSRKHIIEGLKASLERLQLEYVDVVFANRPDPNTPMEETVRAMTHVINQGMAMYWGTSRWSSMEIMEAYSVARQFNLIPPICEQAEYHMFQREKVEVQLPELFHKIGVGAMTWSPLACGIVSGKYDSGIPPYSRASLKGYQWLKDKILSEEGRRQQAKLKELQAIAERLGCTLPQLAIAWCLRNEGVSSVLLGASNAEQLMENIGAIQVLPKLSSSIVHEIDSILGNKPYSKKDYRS
For test [5] the target is unchanged. Briefly: enhancers of rat Kvbeta2 NADPH turnover – biochemical, NADPH fluorescence, primary screen (AID 623;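 active means NADPH fluorescence slope more negative than the mean of all samples by about 3 SD, 99.7% confidence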;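 further: fluorescence intensity change per second fitted from 20 to 320 s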). Conditions: Recombinant KvBeta, NADPH fluorescence decrease slope, 10 min; at 10 µM; stronger effect = lower value.
Test [6] deals with Muscarinic acetylcholine receptor M4 (Homo sapiens) (UniProt P08173). Briefly: M4-linked GIRK flux change, two-sided – cell-based, HEK293 M4/GIRK, thallium flux, BTC-AM, M4 allosteric agonist project, primary screen (AID 625;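 active means fluorescence slope after compound addition differing from the mean of all tested samples at 99.7% confidence, mostly higher but some lower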;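 further: thallium influx through GIRK channels coupled to M4 in HEK293 cells with BTC-AM dye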). Conditions: at 10 µM, actives lie on both sides. A digest of the protocol:
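assay system = HEK293 cells with M4 receptor and GIRK channels | medium = pH 7.3 thallium assay buffer | doses = 10 µM final, single point | timing = cells overnight at 37 °C, BTC-AM loading 1 h, reads 2 min total | signal = BTC-AM fluorescence, 1 Hz kinetic reads | read-out = post-addition slope, 15–24 s, of baseline-normalized fluorescence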

Test [7] is described as follows: blockers of RIG-like receptor reporter activation – cell-based, Sendai virus stimulus, luciferase, 10K MLSCN set, TLR/RLR signaling modifier project, primary screen (AID 602276;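 active means inhibition at or above 50% at 10 µM; inactive means inhibition below 50%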;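 further: firefly luciferase from ISG56 promoter only with Renilla not read in this screen; 0% = Sendai virus plus DMSO and 100% = medium plus DMSO without virus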). As to conditions: HEK293 RL24 IRF3 luciferase reporter, at 10 µM, stronger effect = higher value. Background: A reporter such as luciferase makes a cellular process visible.
A short description of test [8]: TLR3 IRF3 reporter activation blockers – cell-based, poly I:C stimulus, luciferase, 10K MLSCN set, primary screen (AID 602277). As to conditions: HEK293-TLR3 RL24 IRF3 luciferase reporter, at 10 µM, stronger effect = higher value.

Chain of Muscarinic acetylcholine receptor M4 (Homo sapiens) (P08173 whole entry, looked up): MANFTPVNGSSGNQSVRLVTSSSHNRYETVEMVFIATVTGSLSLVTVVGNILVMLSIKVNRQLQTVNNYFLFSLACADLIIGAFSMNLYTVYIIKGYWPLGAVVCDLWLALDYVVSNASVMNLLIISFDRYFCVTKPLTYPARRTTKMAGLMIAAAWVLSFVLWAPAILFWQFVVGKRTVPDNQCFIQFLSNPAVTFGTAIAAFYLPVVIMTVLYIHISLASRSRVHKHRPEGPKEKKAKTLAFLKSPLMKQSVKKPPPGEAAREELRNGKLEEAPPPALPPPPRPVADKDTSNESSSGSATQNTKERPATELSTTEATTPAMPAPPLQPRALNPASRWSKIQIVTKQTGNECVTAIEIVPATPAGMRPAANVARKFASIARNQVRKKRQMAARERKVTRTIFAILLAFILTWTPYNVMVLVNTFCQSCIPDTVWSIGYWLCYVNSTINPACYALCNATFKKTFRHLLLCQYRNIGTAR

With `CCSc1oc(-c2ccco2)nc1S(=O)(=O)c1ccccc1`, the cell count in test [1] stood at 584. In addition, the inhibition (as a rule, the relative decrease from the control value, in per cent) in test [1] was -7.9% (inactive); in test [3] it was 4.3% (inactive); in test [7], -7.74% (inactive); in test [8] it was -0.253% (inactive). Moreover, the inhibition of aggregation in test [2] was -18% (inactive). For the same compound, the figures for the nuclei count in test [2] and in test [3] were 107% and 105%, respectively. Also, the fluorescence slope in test [4] was -0.316 (inactive); in test [6], 0.00508 (inactive). Further, the NADPH fluorescence slope in test [5] is -2.1e-05 (inactive).
Consider `CCOC(=O)Nc1cc(OCC)c(NC(=O)C2CC2)cc1OCC`, for which the cell count in test [1] was determined as 589. Moreover, the inhibition in test [1] is -12.9% (inactive); in test [3], -52.7% (inactive); in test [7], 3.59% (inactive); in test [8] it was 11.8% (inactive). The inhibition of aggregation in test [2] is -15% (inactive). Also, the nuclei count in test [2] came out at 117%; in test [3], 119%. The values for the fluorescence slope in test [4] and in test [6] were -0.439 (inactive) and 0.00711 (inactive), respectively. Also, the NADPH fluorescence slope in test [5] was -4.7e-05 (inactive).
On to `CCOC(=O)C1CCCN(Cc2nc(N)nc(Nc3ccccc3)n2)C1` (stereo not given), for which, in test [1], the cell count was 741. Further, the inhibition in test [1] is -4.7% (inactive); in test [3] it was -49.1% (inactive); in test [7] it was 22.1% (inactive); in test [8] it was 16.8% (inactive). Further, the inhibition of aggregation in test [2] is -2.7% (inactive). Further, the nuclei count in test [2] worked out at 104%; in test [3], 106%. For the same compound, the figures for the fluorescence slope in test [4] and in test [6] were -0.57 (inactive) and 0.0052 (inactive), respectively. The NADPH fluorescence slope in test [5] is -4.6e-05 (inactive).
As to `COc1ccc(Cc2nc3ccc(S(N)(=O)=O)cc3[nH]2)cc1OC`, in test [1], the cell count was found to be 423. The inhibition is -22.9% (inactive) in test [1], 75.1% (active) in test [3], 9.58% (inactive) in test [7] and 8.25% (inactive) in test [8]. Also, the inhibition of aggregation in test [2] was 18.8% (inactive). For the same compound, the results for the nuclei count in test [2] and in test [3] were 58.6% and 59.2%, respectively. The results for the fluorescence slope in test [4] and in test [6] were -0.553 (inactive) and 0.00712 (inactive), respectively. Further, in test [5], the NADPH fluorescence slope is -2.6e-05 (inactive).
As for `O=C(c1ccccc1)c1coc2ccc(O)c(CN3CCOCC3)c12`, in test [1], the cell count is 651. Further, the inhibition was -5.8% (inactive) in test [1], 1.5% (inactive) in test [3], 14.5% (inactive) in test [7] and 18.2% (inactive) in test [8]. Also, the inhibition of aggregation in test [2] was 8.4% (inactive). Besides, the nuclei count worked out at 77.4% in test [2] and 102% in test [3]. The results for the fluorescence slope in test [4] and in test [6] were -0.577 (inactive) and 0.00407 (inactive), respectively. The NADPH fluorescence slope in test [5] was 3.5e-06 (inactive).
Consider `CCNC(=O)N1c2ccc(OCC)cc2C(C)=CC1(C)C`, for which the cell count in test [1] came to 599. In addition, the inhibition in test [1] is 2.5% (inactive); in test [3], -34% (inactive); in test [7], -6.26% (inactive); in test [8] it was 4.09% (inactive). Further, the inhibition of aggregation in test [2] is 37.2% (inactive). The nuclei count in test [2] came out at 94.1%; in test [3] it was 102%. The fluorescence slope in test [4] was -0.588 (inactive); in test [6], 0.00404 (inactive). Also, in test [5], the NADPH fluorescence slope is -3e-05 (inactive).
Consider `CCn1cc(C2=NOC(C(=O)Nc3cc(C)nn3-c3ccccc3)C2)c(C)n1` (stereo not given), for which the cell count in test [1] was determined as 542. Also, the inhibition in test [1] is -3.4% (inactive); in test [3], -52.6% (inactive); in test [7], -1.87% (inactive); in test [8], 98.7% (active). Besides, in test [2], the inhibition of aggregation is 11.1% (inactive). For the same compound, the nuclei count stood at 93.2% in test [2] and 84.5% in test [3]. Besides, the fluorescence slope is -0.448 (inactive) in test [4] and 0.00533 (inactive) in test [6]. In test [5], the NADPH fluorescence slope is 9.7e-06 (inactive).
With `Cc1ccc(SCCC(=O)N(C)C)cc1`, the cell count in test [1] is 637. The inhibition is -8.6% (inactive) in test [1], -143% (inactive) in test [3], -10.8% (inactive) in test [7] and -52.8% (inactive) in test [8]. In addition, in test [2], the inhibition of aggregation is 10.5% (inactive). For the same compound, the results for the nuclei count in test [2] and in test [3] were 89.8% and 103%, respectively. Moreover, the figures for the fluorescence slope in test [4] and in test [6] were -0.459 (inactive) and 0.00561 (inactive), respectively. In addition, in test [5], the NADPH fluorescence slope is -2.6e-05 (inactive).
On to `CCOC(=O)c1[nH]c2ccccc2c1NC(=O)c1ccco1`, for which the cell count in test [1] amounted to 671. The inhibition in test [1] is -8.6% (inactive); in test [3], 52.3% (inactive); in test [7], 17.1% (inactive); in test [8] it was 21.7% (inactive). For the same compound, the inhibition of aggregation in test [2] is 4.2% (inactive). Besides, the nuclei count was 87.8% in test [2] and 102% in test [3]. Moreover, the figures for the fluorescence slope in test [4] and in test [6] were -0.332 (inactive) and 0.00748 (inactive), respectively. The NADPH fluorescence slope in test [5] was -6.5e-05 (inactive).
As to `COc1ccc(OC)c(C2C3=C(CCCC3=O)Nc3c2c(=O)n(C)c(=O)n3C)c1` (stereo not given), the cell count in test [1] worked out at 508. In addition, the inhibition in test [1] was 1.4% (inactive); in test [3], -15.1% (inactive); in test [7] it was 4.02% (inactive); in test [8], 0.406% (inactive). In test [2], the inhibition of aggregation is 4.8% (inactive). In addition, the nuclei count was found to be 89.5% in test [2] and 96.3% in test [3]. For the same compound, the fluorescence slope in test [4] was -0.547 (inactive); in test [6], 0.00407 (inactive). Besides, in test [5], the NADPH fluorescence slope is -0.000161 (inactive).
Regarding `Cc1ccc(N2CC(C(=O)N3CCN(C(=O)c4ccco4)CC3)CC2=O)cc1` (stereo not given), the cell count in test [1] came to 600. Moreover, the inhibition in test [1] was 2.2% (inactive); in test [3], -39.1% (inactive); in test [7] it was 17.5% (inactive); in test [8], 21.1% (inactive). Moreover, the inhibition of aggregation in test [2] was -16.3% (inactive). The figures for the nuclei count in test [2] and in test [3] were 114% and 100%, respectively. Further, the results for the fluorescence slope in test [4] and in test [6] were -0.571 (inactive) and 0.00509 (inactive), respectively. Besides, in test [5], the NADPH fluorescence slope is -5.1e-05 (inactive).
Take `CCCCn1nnnc1SCC(=O)N1CCN(C(=O)c2ccco2)CC1`: in test [1], the cell count came out at 247. In addition, the inhibition in test [1] was 2.6% (inactive); in test [3] it was 15.1% (inactive); in test [7], 7.65% (inactive); in test [8] it was 15.6% (inactive). Further, the inhibition of aggregation in test [2] was 22.3% (inactive). Also, the nuclei count in test [2] is 72.2%; in test [3], 83.9%. Besides, the fluorescence slope in test [4] is -0.463 (inactive); in test [6], 0.00637 (inactive). Also, the NADPH fluorescence slope in test [5] is -3e-05 (inactive).
Regarding `CCOC(=O)N1CCC(NC(=O)CCc2c(C)nc3c(c(C)nn3C(C)(C)C)c2C)CC1`, the cell count in test [1] worked out at 650. Further, the inhibition in test [1] is 2.6% (inactive); in test [3], -8.7% (inactive); in test [7], 11% (inactive); in test [8], -3.64% (inactive). Further, the inhibition of aggregation in test [2] is 7.1% (inactive). Moreover, the nuclei count in test [2] worked out at 138%; in test [3], 106%. In addition, the figures for the fluorescence slope in test [4] and in test [6] were -0.397 (inactive) and 0.00517 (inactive), respectively. The NADPH fluorescence slope in test [5] is 3.3e-05 (inactive).
For `O=C(CN(c1ccccc1)S(=O)(=O)c1ccccc1)N1CCN(Cc2ccc3c(c2)OCO3)CC1`, in test [1], the cell count was 372. The inhibition in test [1] is 4% (inactive); in test [3], -23.4% (inactive); in test [7] it was 13.6% (inactive); in test [8], 21.8% (inactive). Further, the inhibition of aggregation in test [2] was -11.3% (inactive). For the same compound, the nuclei count in test [2] was 122%; in test [3], 116%. The fluorescence slope is -0.528 (inactive) in test [4] and 0.00412 (inactive) in test [6]. In addition, the NADPH fluorescence slope in test [5] was -3.2e-05 (inactive).
With `CCOC(=O)N1CCC(NC(=O)C2CCCN2C(=O)OCc2ccccc2)CC1` (stereo not given), the cell count in test [1] came to 861. In addition, the inhibition in test [1] is -0.5% (inactive); in test [3] it was -19.6% (inactive); in test [7], -11.6% (inactive); in test [8], -1.88% (inactive). In addition, in test [2], the inhibition of aggregation is -11.6% (inactive). Moreover, the nuclei count in test [2] was 120%; in test [3], 110%. Moreover, the fluorescence slope in test [4] was -0.561 (inactive); in test [6], 0.00566 (inactive). Moreover, the NADPH fluorescence slope in test [5] was -1.3e-05 (inactive).
